# Measurements from different studies.
# STING1 H232R: Stimulator of interferon genes protein (STING1, Homo sapiens, UniProt Q86WV6, H232R)
# Phosphatidylserine lipase ABHD16A: Phosphatidylserine lipase ABHD16A (Homo sapiens, UniProt O95870)
SMILES,target,effect on,mode,technique,measurement,value
CN1CCC[C@H]1c1cccnc1,"Urea transporter 1 (Slc14a1, Rattus norvegicus, UniProt P97689)",transporter uptake,inhibitor,,IC50,~40 µM
CC(C)C[C@@H]1NC(=O)[C@H](Cc2ccc(O)cc2)NC(=O)[C@H](C(C)C)NC(=O)[C@H](Cc2ccc(O)cc2)NC(=O)[C@H](CC(N)=O)NC(=O)[C@H](Cc2ccccc2)N(C)C(=O)[C@@H]2CCCN2C(=O)[C@H](Cc2ccc(O)cc2)NC(=O)[C@H](C(C)C)NC(=O)[C@H](CC(C)C)NC(=O)[C@H](Cc2ccccc2)NC(=O)CSC[C@@H](C(=O)NCC(N)=O)NC1=O,STING1 H232R,ligand displacement,,TR-FRET,IC50,38 µM
CC(=O)CC(=O)C(=O)O,"4-hydroxy-tetrahydrodipicolinate synthase (dapA, Escherichia coli K-12, UniProt P0A6L2)",enzyme activity,inhibitor,absorbance,Ki,1.4 µM
Cn1cc(-c2cc(F)cc(N3CCn4c(cc5c4CCCC5)C3=O)c2CO)cc(Nc2ccc(N3CCN(C4COC4)CC3)cn2)c1=O,"Tyrosine-protein kinase Lck (LCK, Homo sapiens, UniProt P06239)",enzyme activity,inhibitor,FRET,Ki,1.07 µM
N=C(N)NCCC[C@H](N)C(=O)O,"Nitric oxide synthase, inducible (Nos2, Mus musculus, UniProt P29477)",cell-free assay,,,Kd,2.6 µM
CC(C)[C@@H]1NC(=O)[C@@H]2CCCN2C(=O)[C@H](Cc2ccccc2)NC(=O)CSC[C@@H](C(=O)N[C@@H](Cc2ccc(O)cc2)C(N)=O)NC(=O)[C@H](Cc2c[nH]c3ccccc23)NC(=O)[C@H](CCCCN)NC(=O)[C@H](Cc2ccccc2)N(C)C(=O)[C@H](Cc2ccccc2)NC1=O,STING1 H232R,binding,,SPR,Kd,0.25 µM
O=C(Nc1ccc(I)cc1)N1CCC(n2c(=O)[nH]c3c(Br)cccc32)CC1,"N-glycosylase/DNA lyase (OGG1, Homo sapiens, UniProt O15527)",enzyme activity,inhibitor,fluorescence,IC50,0.342 µM
Nc1ccn([C@@H]2O[C@H](COP(=O)(O)OP(=O)(O)OP(O)(O)=S)[C@@H](O)[C@H]2O)c(=O)n1,"virB (Shigella flexneri, UniProt P0A247)",binding,,ITC,Kd,14.3 µM
NC(=O)CCCC/C=C1\C(=O)OC1CCCCCCCCCc1ccccc1 (stereo not drawn),Phosphatidylserine lipase ABHD16A,enzyme activity,inhibitor,,IC50,0.2 to 0.5 µM
CC(C)C[C@H](NC(=O)[C@H](Cc1ccccc1)NC(=O)[C@H](Cc1ccc(O)cc1)NC(=O)CNC(=O)[C@H](CCCCN)NC(=O)[C@H](CO)NC(=O)[C@H](CCC(N)=O)NC(=O)CNC(=O)[C@@H](NC(=O)[C@H](CO)NC(=O)[C@@H]1CCCN1C(=O)[C@H](CO)NC(=O)[C@H](CCC(N)=O)NC(=O)[C@H](Cc1ccc(O)cc1)NC(=O)[C@H](CCC(=O)O)NC(=O)[C@H](C)NC(=O)[C@H](CCCCN)NC(=O)[C@@H](N)Cc1ccccc1)C(C)C)C(=O)N[C@@H](Cc1ccccc1)C(=O)N[C@@H](CCCNC(=N)N)C(=O)N1CCC[C@H]1C(=O)N[C@@H](CCCNC(=N)N)C(=O)N[C@@H](CC(N)=O)C(N)=O,"Neuromedin-U receptor 1 (NMUR1, Homo sapiens, UniProt Q9HB89)",inositol phosphate,agonist,,EC50,0.000447 µM
CCCCCCCCCCCCCC1OC(=O)/C1=C\CCCCC(N)=O (stereo not drawn),Phosphatidylserine lipase ABHD16A,cell-free assay,inhibitor,,IC50,0.2 to 0.5 µM
CC(=O)SCCNC(=O)CCNC(=O)[C@H](O)C(C)(C)COP(=O)(O)OP(=O)(O)OC[C@H]1O[C@@H](n2cnc3c(N)ncnc32)[C@H](O)[C@@H]1OP(=O)(O)O,"CAB1 (Saccharomyces cerevisiae, UniProt Q04430)",enzyme activity,inhibitor,,IC50,> 100 µM
